Laboratory results taken from ChEMBL document CHEMBL5674890, “Selective inhibition of CBP/p300 HAT by A-485 results in suppression of lipogenesis and hepatic gluconeogenesis” (Cell Death Dis, 2020).
Calls of active or inactive are those of the source. No cut-off for these calls is given here.

Columns and labels:
Mus musculus [1] = test: Inhibition of lipogenesis in C57BL/6 mouse supplemented with high-fat diet assessed as decrease in PPARgamma mRNA expression at 20 mg/kg/day, ip administered for 1 week measured measured by RT-qPCR assay; format: functional, organism-based; settings: time 1.0 weeks
Procedure, shortened: (§1)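 Male C57BL/6 mice were fed high-fat diet for 14 weeks from 5 weeks of age, then injected ip with 20 mg·kg−1·day−1 for 7 days or given vehicle. Epididymal and inguinal WAT were weighed, examined by H&E, and analysed. Transcripts were measured by Trizol/SYBR Green RT-qPCR; proteins by western blot. n = 5–9; mean ± SEM.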

Mus musculus [2] = test: Anti-obesity activity in 6 hrs fasted C57BL/6 mouse supplemented with normal chow diet assessed as effect on fasting blood glucose at 20 mg/kg/day, ip administered for 1 week; format: functional, organism-based; settings: time 1.0 weeks
Procedure, shortened: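 8-week-old male C57BL/6 mice on normal chow, ip 20 mg·kg−1·day−1 for 7 days. Blood glucose measured randomly fed or after 6 h or 16 h fasting, as the line states. Mean ± SEM, n = 5–9.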

Hepatocyte [3] = test: Inhibition of lipogenesis in mouse primary hepatocytes assessed as decrease in FAS protein expression at 3 uM in presence of 100 nM insulin and 5 to 25 mM glucose measured after 18 hrs by western blot analysis; format: functional, cell-based
Mus musculus [4] = test: Inhibition of lipogenesis in C57BL/6 mouse supplemented with normal chow diet assessed as effect on ACO mRNA expression at 20 mg/kg/day, ip administered for 1 week measured by RT-qPCR assay; format: functional, organism-based; settings: time 1.0 weeks
Procedure, shortened: (§2)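 Eight-week-old male C57BL/6 mice on normal chow were given 20 mg·kg−1·day−1 ip daily for 7 days or vehicle. Epididymal WAT was collected. Lipogenic, adipogenic and fatty-acid-oxidation transcripts were quantified by Trizol extraction and SYBR Green RT-qPCR. FAS, ACC, PPARγ and C/EBPα protein were assessed by western blot. n = 5–9; mean ± SEM.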

Mus musculus [5] = test: Inhibition of lipogenesis in C57BL/6 mouse supplemented with normal chow diet assessed as effect on ACADVL mRNA expression at 20 mg/kg/day, ip administered for 1 week measured by RT-qPCR assay; format: functional, organism-based; settings: time 1.0 weeks; procedure, shortened: as §2
Mus musculus [6] = test: Inhibition of lipogenesis in C57BL/6 mouse supplemented with normal chow diet assessed as decrease in PPARgamma mRNA expression at 20 mg/kg/day, ip administered for 1 week measured measured by RT-qPCR assay; format: functional, organism-based; settings: time 1.0 weeks; procedure, shortened: as §2
Mus musculus [7] = test: Inhibition of hepatic lipogenesis in C57BL/6 mouse supplemented with high fat diet assessed as decrease in triglyceride level at 20 mg/kg/day, ip administered for 1 week; format: functional, organism-based; settings: time 1.0 weeks
Procedure, shortened: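 Male C57BL/6 mice received ip A-485 at 20 mg·kg−1·day−1 for 7 days, versus vehicle. NCD mice were 8 weeks old. HFD mice had been on high-fat diet for 14 weeks from 5 weeks of age. Liver triglyceride and total cholesterol content was determined. n = 5–9; mean ± SEM.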

Mus musculus [8] = test: Inhibition of lipogenesis in C57BL/6 mouse supplemented with normal chow diet assessed as effect on UCP1 mRNA expression at 20 mg/kg/day, ip administered for 1 week measured by RT-qPCR assay; format: functional, organism-based; settings: time 1.0 weeks; procedure, shortened: as §2
Mus musculus [9] = test: Inhibition of lipogenesis in C57BL/6 mouse supplemented with high-fat diet assessed as decrease in weight of epididymal white adipose tissue (eWAT) at 20 mg/kg/day, ip administered for 1 week; format: functional, organism-based; settings: time 1.0 weeks; procedure, shortened: as §1
Mus musculus [10] = test: Inhibition of lipogenesis in C57BL/6 mouse supplemented with normal chow diet assessed as decrease in ACC mRNA expression at 20 mg/kg/day, ip administered for 1 week measured by RT-qPCR assay; format: functional, organism-based; settings: time 1.0 weeks; procedure, shortened: as §2
[11] = target: CREB-binding protein/Histone acetyltransferase p300 (Homo sapiens) (UniProt Q09472+Q92793); test: Inhibition of CBP/p300 in mouse primary hepatocytes stimulated with 100 uM 8-Br-cAMP assessed as effect on COP1 protein expression at 3 uM measured after 12 hrs by western blot analysis; format: cell-based; settings: Primary hepatocyte
Hepatocyte [12] = test: Inhibition of glucogenesis in mouse primary hepatocytes stimulated with 100 uM 8-Br-cAMP assessed as decrease in PEPCK mRNA expression at 3 uM measured after 8 hrs by RT-qPCR assay
Mus musculus [13] = test: Inhibition of hepatic lipogenesis in C57BL/6 mouse supplemented with normal chow diet assessed as decrease in lipid droplet at 20 mg/kg/day, ip administered for 1 week measured by Oil red O staining method; format: functional, organism-based; settings: time 1.0 weeks
Procedure, shortened: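 Eight-week-old male C57BL/6 mice on normal chow were dosed daily by ip injection at 20 mg·kg−1·day−1 for 7 days, with a vehicle group. Liver sections were stained with Oil red O to view lipid droplets.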

Mus musculus [14] = organism: Mus musculus; test: Inhibition of glucogenesis in mouse assessed as decrease in hepatic C/EBPalpha protein expression measured by western blot analysis; format: functional, organism-based
Procedure, shortened: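 Livers from vehicle- or treated mice (ip 20 mg·kg−1·day−1 for 7 days) homogenized in lysis buffer; FOXO1 and C/EBPα analysed by western blot.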

Hepatocyte [15] = test: Inhibition of lipogenesis in mouse primary hepatocytes assessed as increase in FGF21 mRNA expression at 3 uM in presence of 100 nM insulin and 5 to 25 mM glucose measured after 18 hrs by RT-qPCR assay; format: functional, cell-based
Procedure, shortened: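 Primary hepatocytes isolated from C57BL/6 mice by two-step perfusion. Cells incubated 18 h with 3 μM inhibitor, with 0 or 100 nM insulin and 5 or 25 mM glucose. Transcripts quantified by SYBR Green RT-qPCR after Trizol RNA extraction; proteins by western blot of lysates. Mean ± SEM.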

Hepatocyte [16] = test: Inhibition of glucogenesis in mouse primary hepatocytes stimulated with 100 uM 8-Br-cAMP assessed as effect on PGC1alpha mRNA expression at 3 uM measured after 8 hrs by RT-qPCR assay; format: functional, cell-based
Procedure, shortened: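 Primary mouse hepatocytes treated with 3 μM compound and 100 μM 8-Br-cAMP for 8 h. Trizol RNA, SYBR Green RT-qPCR of the named transcript. Mean ± SEM, three independent experiments.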

Adipocyte = test: Inhibition of lipogenesis in mouse adipocytes isolated stromal vascular cells assessed as decrease in ACC mRNA expression measured after 24 hrs by RT-qPCR assay; format: functional, cell-based
Procedure, shortened: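 Stromal vascular cells came from collagenase-digested inguinal WAT of C57BL/6 mice and were grown in DMEM/F12 with 10% FBS. At confluence, differentiation used insulin 5 μg/ml, dexamethasone 1 μM and IBMX 0.5 mM for 48 h, then insulin alone for 6 days. Fully differentiated day-8 adipocytes were exposed to A-485 for 24 h. Transcripts were quantified by RT-qPCR.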

Mus musculus [17] = test: Inhibition of lipogenesis in C57BL/6 mouse supplemented with high-fat diet assessed as decrease in C/EBPalpha mRNA expression at 20 mg/kg/day, ip administered for 1 week measured measured by RT-qPCR assay; format: functional, organism-based; settings: time 1.0 weeks; procedure, shortened: as §1
Mus musculus [18] = test: Anti-obesity activity in C57BL/6 mouse supplemented with high fat diet assessed as decrease in fasting blood glucose at 20 mg/kg/day, ip administered for 1 week; format: functional, organism-based; settings: time 1.0 weeks
Procedure, shortened: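 Male C57BL/6 mice fed high-fat diet for 14 weeks from 5 weeks of age, then ip 20 mg·kg−1·day−1 for 7 days. Body weight, EchoMRI lean/fat mass, and random or 16 h-fasted blood glucose recorded, as the line states.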

CREB-binding protein/Histone acetyltransferase p300 (Homo sapiens), sequence (Q09472 whole entry, looked up): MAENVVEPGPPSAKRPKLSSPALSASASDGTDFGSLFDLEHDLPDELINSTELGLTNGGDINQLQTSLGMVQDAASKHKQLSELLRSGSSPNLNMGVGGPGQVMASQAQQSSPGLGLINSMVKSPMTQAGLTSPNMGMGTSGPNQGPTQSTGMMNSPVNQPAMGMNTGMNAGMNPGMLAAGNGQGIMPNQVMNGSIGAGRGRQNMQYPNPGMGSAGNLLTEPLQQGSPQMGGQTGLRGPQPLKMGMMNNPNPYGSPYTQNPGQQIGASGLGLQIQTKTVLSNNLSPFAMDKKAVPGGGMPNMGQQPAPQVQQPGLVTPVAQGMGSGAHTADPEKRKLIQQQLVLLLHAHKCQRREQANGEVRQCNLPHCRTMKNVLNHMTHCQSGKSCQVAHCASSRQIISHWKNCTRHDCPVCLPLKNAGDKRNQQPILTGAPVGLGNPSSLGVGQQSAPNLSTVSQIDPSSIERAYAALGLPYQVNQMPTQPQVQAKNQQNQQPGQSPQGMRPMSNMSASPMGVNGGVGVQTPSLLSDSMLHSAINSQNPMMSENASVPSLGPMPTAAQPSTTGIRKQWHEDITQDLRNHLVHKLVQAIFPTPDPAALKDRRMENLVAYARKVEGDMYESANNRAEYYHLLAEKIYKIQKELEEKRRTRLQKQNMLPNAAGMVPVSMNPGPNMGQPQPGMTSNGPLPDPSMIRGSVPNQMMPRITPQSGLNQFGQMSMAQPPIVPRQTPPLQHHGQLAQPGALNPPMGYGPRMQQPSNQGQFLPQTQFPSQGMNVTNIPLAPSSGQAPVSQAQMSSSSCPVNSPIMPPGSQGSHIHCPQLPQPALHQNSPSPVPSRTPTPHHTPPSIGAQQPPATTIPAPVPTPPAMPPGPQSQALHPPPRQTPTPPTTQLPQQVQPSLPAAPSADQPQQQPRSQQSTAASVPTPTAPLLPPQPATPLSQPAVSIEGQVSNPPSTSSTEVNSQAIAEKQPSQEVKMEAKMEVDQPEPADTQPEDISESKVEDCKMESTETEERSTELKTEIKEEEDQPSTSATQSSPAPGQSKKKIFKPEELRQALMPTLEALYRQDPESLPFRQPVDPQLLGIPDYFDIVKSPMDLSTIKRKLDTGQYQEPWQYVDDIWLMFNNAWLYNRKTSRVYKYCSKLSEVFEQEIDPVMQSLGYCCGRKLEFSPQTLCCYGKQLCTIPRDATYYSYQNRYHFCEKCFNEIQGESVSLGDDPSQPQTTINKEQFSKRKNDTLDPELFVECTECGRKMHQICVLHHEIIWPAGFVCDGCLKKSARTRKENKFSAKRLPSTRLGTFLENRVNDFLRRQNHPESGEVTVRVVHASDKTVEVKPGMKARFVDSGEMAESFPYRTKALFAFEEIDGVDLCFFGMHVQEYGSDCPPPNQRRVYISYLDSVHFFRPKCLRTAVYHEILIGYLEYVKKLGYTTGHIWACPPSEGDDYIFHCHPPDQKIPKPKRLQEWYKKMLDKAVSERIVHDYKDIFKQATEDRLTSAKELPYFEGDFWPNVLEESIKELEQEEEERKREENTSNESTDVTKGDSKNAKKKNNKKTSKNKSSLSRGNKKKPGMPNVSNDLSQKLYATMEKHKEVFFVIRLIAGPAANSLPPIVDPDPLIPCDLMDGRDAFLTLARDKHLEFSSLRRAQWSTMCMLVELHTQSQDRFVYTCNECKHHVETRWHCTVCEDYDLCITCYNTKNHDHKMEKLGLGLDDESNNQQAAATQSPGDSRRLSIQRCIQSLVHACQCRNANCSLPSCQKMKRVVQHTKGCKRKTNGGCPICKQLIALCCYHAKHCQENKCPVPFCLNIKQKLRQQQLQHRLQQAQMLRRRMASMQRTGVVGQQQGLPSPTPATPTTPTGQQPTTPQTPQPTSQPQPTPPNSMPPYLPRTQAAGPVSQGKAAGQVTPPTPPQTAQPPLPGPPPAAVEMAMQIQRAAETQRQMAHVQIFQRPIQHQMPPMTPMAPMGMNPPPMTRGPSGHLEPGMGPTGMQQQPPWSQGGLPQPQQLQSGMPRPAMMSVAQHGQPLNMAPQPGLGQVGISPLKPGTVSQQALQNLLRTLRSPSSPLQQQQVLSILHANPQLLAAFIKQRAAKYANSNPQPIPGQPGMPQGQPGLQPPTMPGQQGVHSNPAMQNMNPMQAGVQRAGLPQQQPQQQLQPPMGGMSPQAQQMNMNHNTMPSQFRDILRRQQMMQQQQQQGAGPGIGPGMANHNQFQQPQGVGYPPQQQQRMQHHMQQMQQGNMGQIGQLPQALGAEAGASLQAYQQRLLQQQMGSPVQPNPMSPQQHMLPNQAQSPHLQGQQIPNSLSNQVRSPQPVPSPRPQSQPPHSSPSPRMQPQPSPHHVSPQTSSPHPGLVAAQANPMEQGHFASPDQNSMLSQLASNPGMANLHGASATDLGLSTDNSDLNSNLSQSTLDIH
CREB-binding protein/Histone acetyltransferase p300 (Homo sapiens), sequence (Q92793 whole entry, looked up): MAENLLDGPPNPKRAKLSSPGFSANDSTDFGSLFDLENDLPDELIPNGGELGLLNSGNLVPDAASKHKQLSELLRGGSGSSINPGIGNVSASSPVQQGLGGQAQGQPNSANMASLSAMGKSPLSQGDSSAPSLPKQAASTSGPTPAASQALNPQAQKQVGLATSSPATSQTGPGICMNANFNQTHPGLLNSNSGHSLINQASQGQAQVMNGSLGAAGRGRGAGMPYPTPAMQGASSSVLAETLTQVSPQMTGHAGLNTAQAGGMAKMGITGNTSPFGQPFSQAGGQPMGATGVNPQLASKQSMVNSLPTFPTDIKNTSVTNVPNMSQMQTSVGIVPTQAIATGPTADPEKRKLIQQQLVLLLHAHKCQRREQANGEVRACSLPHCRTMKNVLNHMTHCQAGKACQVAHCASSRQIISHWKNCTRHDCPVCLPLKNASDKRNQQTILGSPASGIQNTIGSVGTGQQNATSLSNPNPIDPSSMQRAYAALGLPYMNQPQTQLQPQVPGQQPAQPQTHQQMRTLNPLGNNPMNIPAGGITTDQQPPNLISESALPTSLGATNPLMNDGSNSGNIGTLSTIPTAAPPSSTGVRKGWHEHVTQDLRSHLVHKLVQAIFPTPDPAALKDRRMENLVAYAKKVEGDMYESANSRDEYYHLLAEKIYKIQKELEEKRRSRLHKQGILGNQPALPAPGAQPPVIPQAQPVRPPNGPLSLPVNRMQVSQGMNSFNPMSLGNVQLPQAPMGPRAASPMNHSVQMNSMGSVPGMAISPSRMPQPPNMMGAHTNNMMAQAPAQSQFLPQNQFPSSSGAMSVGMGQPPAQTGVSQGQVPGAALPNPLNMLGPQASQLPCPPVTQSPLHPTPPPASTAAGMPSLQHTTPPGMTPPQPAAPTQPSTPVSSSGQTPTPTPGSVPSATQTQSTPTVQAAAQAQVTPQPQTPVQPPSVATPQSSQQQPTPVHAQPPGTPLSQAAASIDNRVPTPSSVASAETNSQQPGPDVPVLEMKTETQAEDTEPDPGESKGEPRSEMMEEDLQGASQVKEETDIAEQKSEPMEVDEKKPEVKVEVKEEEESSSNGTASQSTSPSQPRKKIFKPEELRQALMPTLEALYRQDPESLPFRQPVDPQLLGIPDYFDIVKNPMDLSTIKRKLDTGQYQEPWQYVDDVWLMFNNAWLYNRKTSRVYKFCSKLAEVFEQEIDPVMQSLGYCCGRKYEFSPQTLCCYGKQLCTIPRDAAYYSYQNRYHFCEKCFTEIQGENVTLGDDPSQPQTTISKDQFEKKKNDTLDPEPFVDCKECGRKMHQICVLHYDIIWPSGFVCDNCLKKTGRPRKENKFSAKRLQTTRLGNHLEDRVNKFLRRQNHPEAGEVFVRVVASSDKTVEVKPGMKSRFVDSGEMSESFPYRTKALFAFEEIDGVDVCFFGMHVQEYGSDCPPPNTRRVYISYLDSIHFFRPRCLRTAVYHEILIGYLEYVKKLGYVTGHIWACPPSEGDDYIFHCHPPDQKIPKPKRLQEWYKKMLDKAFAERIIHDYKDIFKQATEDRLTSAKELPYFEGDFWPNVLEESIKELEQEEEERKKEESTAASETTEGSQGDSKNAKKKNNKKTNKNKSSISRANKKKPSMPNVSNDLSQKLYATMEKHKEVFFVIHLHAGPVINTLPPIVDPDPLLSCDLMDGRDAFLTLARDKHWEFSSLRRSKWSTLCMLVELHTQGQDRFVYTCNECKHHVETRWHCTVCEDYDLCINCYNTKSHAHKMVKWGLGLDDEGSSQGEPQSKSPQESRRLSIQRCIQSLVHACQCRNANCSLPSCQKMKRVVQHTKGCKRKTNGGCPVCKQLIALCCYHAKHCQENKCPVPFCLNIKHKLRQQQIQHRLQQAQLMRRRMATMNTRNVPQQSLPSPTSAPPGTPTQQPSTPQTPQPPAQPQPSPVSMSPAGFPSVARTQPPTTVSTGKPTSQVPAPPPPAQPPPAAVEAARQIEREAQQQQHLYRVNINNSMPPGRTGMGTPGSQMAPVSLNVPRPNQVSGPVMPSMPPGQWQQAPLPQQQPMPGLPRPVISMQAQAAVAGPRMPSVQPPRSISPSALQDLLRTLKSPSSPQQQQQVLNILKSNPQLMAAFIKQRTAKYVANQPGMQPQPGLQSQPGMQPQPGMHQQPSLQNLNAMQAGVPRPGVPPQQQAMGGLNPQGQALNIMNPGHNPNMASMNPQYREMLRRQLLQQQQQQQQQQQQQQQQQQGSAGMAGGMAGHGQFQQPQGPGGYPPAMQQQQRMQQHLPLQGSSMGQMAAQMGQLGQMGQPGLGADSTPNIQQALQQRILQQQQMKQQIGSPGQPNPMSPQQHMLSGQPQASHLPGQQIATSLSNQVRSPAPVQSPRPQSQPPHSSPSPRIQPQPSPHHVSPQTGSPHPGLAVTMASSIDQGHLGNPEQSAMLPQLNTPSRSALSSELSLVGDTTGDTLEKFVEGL

- inhibition [11]: inactive
SMILES: CNC(=O)Nc1ccc2c(c1)CCS21OC(=O)N(CC(=O)N(Cc2ccc(F)cc2)[C@@H](C)C(F)(F)F)C1=O (some centres undefined)
- inhibition (Mus musculus [1]): Active
- Activity (Mus musculus [2]): inactive
- inhibition (Hepatocyte [3]): Active
- inhibition (Mus musculus [4]): inactive
- inhibition (Mus musculus [5]): inactive
- inhibition (Mus musculus [6]): Active
- inhibition (Mus musculus [7]): Active
- inhibition (Mus musculus [8]): inactive
- inhibition (Mus musculus [9]): Active
- inhibition (Mus musculus [10]): Active
- inhibition (Hepatocyte [12]): Active
- inhibition (Mus musculus [13]): Active
- inhibition (Mus musculus [14]): Active
- inhibition (Hepatocyte [15]): Active
- inhibition (Hepatocyte [16]): inactive
- inhibition (Adipocyte): Active
- inhibition (Mus musculus [17]): Active
- Activity (Mus musculus [18]): Active
